Source: ChEMBL document CHEMBL1132403, “Prospective identification of biologically active structures by topomer shape similarity searching” (J Med Chem, 1999)

Target: T1, Type-1 angiotensin II receptor B (Rattus norvegicus) (UniProt P29089)
T1 sequence (whole entry): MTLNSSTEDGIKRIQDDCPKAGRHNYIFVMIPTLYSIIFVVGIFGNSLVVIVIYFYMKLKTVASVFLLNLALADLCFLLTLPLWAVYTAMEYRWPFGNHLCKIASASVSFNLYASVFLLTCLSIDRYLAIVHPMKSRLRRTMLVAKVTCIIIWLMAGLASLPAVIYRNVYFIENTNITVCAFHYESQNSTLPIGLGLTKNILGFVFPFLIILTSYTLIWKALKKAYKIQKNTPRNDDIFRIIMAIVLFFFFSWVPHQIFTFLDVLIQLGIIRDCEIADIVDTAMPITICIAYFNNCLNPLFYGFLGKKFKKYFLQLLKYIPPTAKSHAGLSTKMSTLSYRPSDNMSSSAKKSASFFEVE
Assay: Percent displacement of [125I]Sar, Ile-Angiotensin II (A II) binding to rat Angiotensin II receptor, type 1
Parameters: concentration or dose not given beside the values
Outline: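 Whole-cell competition binding on rat aortic smooth muscle cells expressing rat AT1, seeded 24 h before assay. Radioligand [125I]Sar,Ile-angiotensin II at 0.2 nM in DMEM pH 7.4 with 5 mM MgCl2, 1 mM EDTA and 0.1% BSA. Incubation 2 h at 25 °C with mild shaking. Nonspecific binding defined by 10 μM angiotensin II (final). Cells washed twice with PBS, lysed in 1% Triton X/0.1% BSA, and counted on a γ counter. Assay variability at least ±20%.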

SMILES | Displacement
CC(C)c1nc2ccccc2n1Cc1ccc(-c2ccccc2-c2nn[nH]n2)cc1 | 69%
c1ccc(-c2ccc(Cn3c(-c4cscn4)nc4ccccc43)cc2)c(Cc2nnn[nH]2)c1 | 35%
CCCc1nccn1Cc1ccc(-c2ccccc2C(=O)O)cc1 | 37%
O=C(O)c1cccc(-c2ccc(Cn3c(C(F)(F)F)nc4ccccc43)cc2)c1 | 33%
CN(C)c1cnnc2ncn(Cc3cccc(-c4ccccc4C(=O)O)c3)c12 | 47%
O=C1COc2cccnc2N1Cc1cccc(-c2cccc(Cc3nnn[nH]3)c2)c1 | 21%
O=C(O)c1cccc(-c2ccc(CN3C(=O)C(=O)c4c(Cl)ccc(Cl)c43)cc2)c1 | 31%
Clc1nc2ccccc2n1Cc1ccc(-c2ccccc2Cc2nnn[nH]2)cc1 | 31%
CSc1nc2ccccc2n1Cc1ccc(-c2ccccc2Cc2nnn[nH]2)cc1 | 38%
CCOC(=O)c1cc2ccccc2n1Cc1cccc(-c2ccccc2CC(=O)O)c1 | 30%
